# Assay outcomes as filed in PubChem BioAssay.
# Kir21 inh – inhibitors of mouse Kir2.1 inward-rectifier potassium channel | HEK293-Kir2.1, FluxOR thallium flux fluorescence; stronger effect = lower value | B-score at 10 µM | 310,000 compounds, 0.85% hits | AID 1672;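 active = fluorescence ratio B-score at or below minus 3 SD of library scores, with starting-brightness B-score within 2 SD, cut at about -4.2 in these data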;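 also: channel flux triggered by added potassium and thallium sulfate stimulus; B-score of peak minus minimum fluorescence over baseline after thallium stimulus; more negative B-score means stronger Kir2.1 block with less thallium influx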
# Target sequence (P35561 whole entry, looked up): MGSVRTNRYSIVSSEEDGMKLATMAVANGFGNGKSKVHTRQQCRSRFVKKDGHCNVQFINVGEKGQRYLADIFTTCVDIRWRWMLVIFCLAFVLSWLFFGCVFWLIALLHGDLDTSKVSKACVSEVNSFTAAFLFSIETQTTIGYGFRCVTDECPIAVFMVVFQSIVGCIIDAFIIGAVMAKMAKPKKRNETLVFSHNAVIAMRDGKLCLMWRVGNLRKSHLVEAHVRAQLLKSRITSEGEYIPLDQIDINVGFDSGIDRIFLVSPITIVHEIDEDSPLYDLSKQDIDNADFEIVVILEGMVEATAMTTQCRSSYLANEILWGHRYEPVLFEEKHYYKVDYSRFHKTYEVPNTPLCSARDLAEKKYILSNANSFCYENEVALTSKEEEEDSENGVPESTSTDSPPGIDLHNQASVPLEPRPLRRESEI
# KCNK3 block – human KCNK3 channel inhibition, primary screen. B-score at 10 µM. CHO-KCNK3 thallium flux, FluxOR fluorescence; stronger effect = lower value. O14649. AID 602410. 340,000 compounds, 0.84% hits;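 active = B-score under library mean minus 4 SD, starting fluorescence ratio at most library mean plus 5 SD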;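 also: more negative B-score means stronger inhibition of thallium flux through KCNK3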
# KCNQ1 block – inhibitors of human KCNQ1 potassium channel; CHO-K1 KCNQ1, FluxOR thallium flux fluorescence; stronger effect = higher value; P51787; 310,000 compounds, 1.3% hits; B-score at 10 µM;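 active = compounds whose thallium flux B-score, printed positive for inhibition, exceeds three library SD while starting fluorescence stays within three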;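 also: channel opened by potassium depolarization with thallium stimulus after 20 min compound exposure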
# hERG protect – shields human hERG channel from block by proarrhythmic agents. Q12809. CHO-hERG, FluxOR thallium flux, dofetilide IC70 present. activation (rescue from dofetilide block), less the hit threshold, % at 10 µM. 310,000 compounds, 0.51% hits;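 active = activation above the mean of controls blocked by dofetilide plus 5 SD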;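 also: thallium influx through hERG after potassium depolarization seen as dye fluorescence rise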
# KCNK9 inh – human KCNK9 channel inhibition; Q9NPC2; B-score at 10 µM; 310,000 compounds, 1.2% hits; HEK293 KCNK9, FluxOR thallium flux fluorescence; stronger effect = lower value;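 active = ratio B-score over 3 SD below the library mean, with starting fluorescence within 5 SD of its mean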;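 also: negative B-score means less thallium flux so channel inhibition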
# KCNQ1 act – potentiators or activators of human KCNQ1 potassium channel; B-score at 10 µM; 310,000 compounds, 0.35% hits; AID 2648; CHO-K1 KCNQ1, thallium flux FluxOR fluorescence; stronger effect = higher value;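 active = fluorescence ratio B-score, a plate-corrected score, at least three library SD, with initial intensity B-score within 5 SD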
#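 Material: CHO-K1 cells stably expressing KCNQ1. Medium: assay buffer for compound exposure, DMSO matched across wells. Reagent: K+/Tl+ depolarizing stimulus. Compound dosing: single-concentration screen. Times: 37 °C overnight plating, 90-min dark dye load, 20-min compound pretreatment. Technique: FluxOR Tl+ flux fluorescence.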
# * = called active by the depositor; i = inactive; . = not tested or not shown. Rows were chosen to be rich in hits. Some 3.8% of all compounds tested hit in one or more screens of this group.
SMILES,Kir21 inh,KCNK3 block,KCNQ1 block,hERG protect,KCNK9 inh,KCNQ1 act
CON/C=N/C(=S)Nc1ncc(C(F)(F)F)cc1Cl,0.16,i,i,15*,i,51*
O=C(NC(=S)N1CCN(c2nc(-c3ccccc3)cs2)CC1)c1cncc(Br)c1,-0.57,i,i,89*,i,56*
O=Cc1[nH]c2ccccc2c1N(C(=O)CCl)c1ccc([N+](=O)[O-])cc1,-5.5*,i,9*,-27,i,i
S=c1nc(-c2ccc(Br)cc2)oc2c1CCCC2,0.55,i,i,14*,i,i
COc1ccc2nc(SCCOC(=O)Nc3ccc(Cl)cc3)nc(C)c2c1,-5.7*,i,i,-13,i,i
NC(=O)c1cc[n+](CC(=O)NC(=O)Nc2ccccc2)cc1,.,i,.,.,.,.
O=C(CCCCCCCC(=O)c1ccccc1)c1ccccc1,0.45,i,7*,-6,i,i
N#Cc1c(NC(=O)CSc2nc(N)cc(=O)[nH]2)sc2c1CCCC2,0.55,i,i,-4,i,i
CCn1ccnc1[C@@H]1C[C@H]2CN(c3ccccc3OC)C(=O)[C@]23CCCN13,3.6,i,i,-12,i,i
COc1cc(OC)cc(C(=O)NCC(=O)OCC(=O)c2cc(C)n(Cc3ccco3)c2C)c1,-0.03,i,i,-8,i,i
CC(=O)Nc1ccc(OC(=O)c2ccc(Br)c([N+](=O)[O-])c2)cc1,0.93,i,7*,-25,i,i
CCn1c(CNc2ccccc2Cl)nnc1SCC(=O)OC1CCCCC1,-4.5*,i,i,-7,i,i
O=c1c(-c2ccccc2)nc(-c2ccccc2)cn1O,-0.51,i,i,4.9*,i,i
CC1(C)CC(c2nc(-c3ccc(Cl)cc3)cs2)CCS1 (stereo not drawn),0.15,i,9*,-10,i,i
CCOC(=O)/C(C#N)=C\C=C1C=CN(C)C=C1,-6.8,i,8*,-15,i,i
O=S(=O)(c1ccccc1)N1CCN=C1SCc1cccnc1,-4.2*,i,i,-5,i,i
CCCC(=O)Nc1cc(C)c(NC(=O)c2ccccn2)cn1,-0.08,i,i,-10,i,i
CCCn1c(C(O)c2cccc(OC)c2)nc2ccccc21 (stereo not drawn),-1.9,i,i,-2,i,i
COc1ccc(Cl)cc1N1C(=O)CC(N2CCN(S(=O)(=O)c3ccccc3F)CC2)C1=O (stereo not drawn),.,i,.,.,.,.
Cc1noc(C)c1COC(=O)C1(c2cccc(F)c2)CCCC1,-4.3*,i,i,-11,i,i
CN(C)CCCNC(=S)N1CCn2c(nc3ccccc32)C1,0.27,i,i,-5,i,i
CN(C)CCCN1c2ccccc2Sc2ccc(Cl)cc21,-7.9*,i,i,-9,i,i
Brc1ccccc1OCCOCCOc1cccc2cccnc12,-4.5*,i,i,-1,i,i
COc1ccc(-c2oc(NC(=O)CSc3ncn[nH]3)c(C#N)c2-c2ccc(OC)cc2)cc1,0.08,-13*,i,-18,i,i
CCOc1ccc2[nH]c(=O)c(CN(CCN3CCCC3)C(=S)Nc3ccccc3OCC)cc2c1,-3.1,i,i,-10,i,10*
C#CCNC(=O)C1=C[C@@H](C2CC2)C[C@@H](OCc2ccc(CO)cc2)O1,-6.5*,i,i,-7,i,i
CCC12CN(S(=O)(=O)c3ccc(C)cc3)CC(CC)(CN(S(=O)(=O)c3ccc(C)cc3)C1)C2=O,1.4,-9.1*,i,-9,i,i
